The results in this text go back to the RNAGym collection of RNA variant scans (doi:10.1002/anie.201605470).

The chains are these.
B1: Osa-1-4 twister ribozyme (parent)
chain: CCGCCUAACACUGCCAAUGCCGGUCCCAAGCCCGGAUAAAAGUGGAGGGGGCGG

The variants in the data set derive from B1. Briefly: self-cleavage, relative activity (ratio to wild type); higher = more cleavage; co-transcriptional. An outline of the steps: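 A DNA template was synthesised for a 54-nucleotide twister ribozyme from Oryza sativa, with 97 % wild-type base and 1 % of each other base at each of the 48 positions downstream of the cleavage site. The ribozyme cleaved itself co-transcriptionally during 2 h of in vitro transcription at 37 °C. Reverse transcription with a template-switching oligonucleotide, PCR amplification and deep sequencing followed, and cleavage status came from reads with or without upstream sequence. Relative activity is the fraction cleaved normalised to wild type.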
In the case of CCGCCUAACACUGCCAAUGUCGGUCCCAAGCCCGGUUAAAAGUGGAGGGGGCGG [A36U C20U], the self-cleavage turned out to be 0.99.

With CCGCCUAACACUGCCAAUGACGGUCCCAAGCCCGGUUAAAAGUGGAGGGGGCGG [A36U C20A], the self-cleavage stood at 0.82.

CCGCCUAACAAUGCCAAUGCCGGUCCCAAGCCCGGUUAAAAGUGGAGGGGGCGG [A36U C11A]: the self-cleavage worked out at 0.87.

Regarding CCGCCUAACAGUGCCAAUGCCGGUCCCAAGCCCGGUUAAAAGUGGAGGGGGCGG [A36U C11G], the self-cleavage was determined as 0.72.

Turning to CCGCCUAACAUUGCCAAUGCCGGUCCCAAGCCCGGUUAAAAGUGGAGGGGGCGG [A36U C11U], the self-cleavage came out at 0.94.

For CCGCCUAACACUGCCAAUGCCCGUCCCAAGCCCGGUUAAAAGUGGAGGGGGCGG [A36U G22C], the self-cleavage was found to be 0.19.

As for CCGCCUAACACUGCCAAUGCCUGUCCCAAGCCCGGUUAAAAGUGGAGGGGGCGG [A36U G22U], the self-cleavage turned out to be 0.9.

For the variant CCGCCUAACACUGCCAAUGCCAGUCCCAAGCCCGGUUAAAAGUGGAGGGGGCGG [A36U G22A], the self-cleavage was found to be 1.05.

Regarding CCGCCUAACACUGCCAAAGCCGGUCCCAAGCCCGGGUAAAAGUGGAGGGGGCGG [A36G U18A], the self-cleavage is 0.98.

For the variant CCGCCUAACACUGCCAAGGCCGGUCCCAAGCCCGGGUAAAAGUGGAGGGGGCGG [A36G U18G], the self-cleavage was 0.85.

On to CCGCCUAACACUGCCAACGCCGGUCCCAAGCCCGGGUAAAAGUGGAGGGGGCGG [A36G U18C], for which the self-cleavage turned out to be 0.98.

Take CCGCCUAACACUCCCAAUGCCGGUCCCAAGCCCGGUUAAAAGUGGAGGGGGCGG [A36U G13C]: the self-cleavage stood at 0.03.

CCGCCUAACACUACCAAUGCCGGUCCCAAGCCCGGUUAAAAGUGGAGGGGGCGG [A36U G13A]: the self-cleavage was 0.14.

Regarding CCGCCUAACACUUCCAAUGCCGGUCCCAAGCCCGGUUAAAAGUGGAGGGGGCGG [A36U G13U], the self-cleavage was found to be 0.03.

For the variant CCGCCUAAGACUGCCAAUGCCGGUCCCAAGCCCGGUUAAAAGUGGAGGGGGCGG [A36U C9G], the self-cleavage worked out at 0.9.

Turning to CCGCCUAAUACUGCCAAUGCCGGUCCCAAGCCCGGUUAAAAGUGGAGGGGGCGG [A36U C9U], the self-cleavage came out at 0.83.

On to CCGCCUAAAACUGCCAAUGCCGGUCCCAAGCCCGGUUAAAAGUGGAGGGGGCGG [A36U C9A], for which the self-cleavage turned out to be 0.47.

Turning to CCGCCUAACACUGCCAAUGCCGGUCCCAAGCCCGGGUAAAAGUGGAGGGGGCGA [A36G G54A], the self-cleavage came out at 1.04.

With CCGCCUAACACUGCCAAUGCCGGUCCCAAGCCCGGGUAAAAGUGGAGGGGGCGU [A36G G54U], the self-cleavage came to 0.98.

As to CCGCCUAACACUGCCAAUGCCGGUCCCAAGCCCGGGUAAAAGUGGAGGGGGCGC [A36G G54C], the self-cleavage is 1.01.

Take CCGCCUAACACUGCCAAUGCCGGCCCCAAGCCCGGGUAAAAGUGGAGGGGGCGG [A36G U24C]: the self-cleavage was 0.44.

As to CCGCCUAACACUGCCAAUGCCGGACCCAAGCCCGGGUAAAAGUGGAGGGGGCGG [A36G U24A], the self-cleavage is 0.52.

As for CCGCCUAACACUGCCAAUGCCGGGCCCAAGCCCGGGUAAAAGUGGAGGGGGCGG [A36G U24G], the self-cleavage worked out at 0.04.

In the case of CCGCCUAACACUGCCAAUGCCGGUCCCAAGCCCGGGUAAAAGUGGAGGGGGCCG [A36G G53C], the self-cleavage turned out to be 0.13.

As for CCGCCUAACACUGCCAAUGCCGGUCCCAAGCCCGGGUAAAAGUGGAGGGGGCAG [A36G G53A], the self-cleavage is 0.95.

For CCGCCUAACACUGCCAAUGCCGGUCCCAAGCCCGGGUAAAAGUGGAGGGGGCUG [A36G G53U], the self-cleavage worked out at 0.61.

As for CCGCCUUACACUGCCAAUGCCGGUCCCAAGCCCGGUUAAAAGUGGAGGGGGCGG [A36U A7U], the self-cleavage was 0.07.

As for CCGCCUCACACUGCCAAUGCCGGUCCCAAGCCCGGUUAAAAGUGGAGGGGGCGG [A36U A7C], the self-cleavage was 0.04.

On to CCGCCUGACACUGCCAAUGCCGGUCCCAAGCCCGGUUAAAAGUGGAGGGGGCGG [A36U A7G], for which the self-cleavage came to 0.38.

For CCGCCUAACACUGCCAAUGCCGGUCCCAAGUCCGGUUAAAAGUGGAGGGGGCGG [A36U C31U], the self-cleavage is 0.95.

CCGCCUAACACUGCCAAUGCCGGUCCCAAGACCGGUUAAAAGUGGAGGGGGCGG [A36U C31A]: the self-cleavage stood at 0.03.

Consider CCGCCUAACACUGCCAAUGCCGGUCCCAAGGCCGGUUAAAAGUGGAGGGGGCGG [A36U C31G], for which the self-cleavage was 0.07.

On to CCGCCUAACACUGCCAAUGCCGGUCCCAAACCCGGUUAAAAGUGGAGGGGGCGG [A36U G30A], for which the self-cleavage came to 0.03.

Take CCGCCUAACACUGCCAAUGCCGGUCCCAACCCCGGUUAAAAGUGGAGGGGGCGG [A36U G30C]: the self-cleavage was 0.06.

With CCGCCUAACACUGCCAAUGCCGGUCCGAAGCCCGGUUAAAAGUGGAGGGGGCGG [A36U C27G], the self-cleavage came out at 0.09.

As to CCGCCUAACACUGCCAAUGCCGGUCCAAAGCCCGGUUAAAAGUGGAGGGGGCGG [A36U C27A], the self-cleavage is 0.29.

Take CCGCCUAACACUGCCAAUGCCGGUCCUAAGCCCGGUUAAAAGUGGAGGGGGCGG [A36U C27U]: the self-cleavage stood at 0.28.

Regarding CCGCCUAACACUGCCAAUGCCGGUCUCAAGCCCGGUUAAAAGUGGAGGGGGCGG [A36U C26U], the self-cleavage came to 1.

In the case of CCGCCUAACACUGCCAAUGCCGGUCGCAAGCCCGGUUAAAAGUGGAGGGGGCGG [A36U C26G], the self-cleavage was found to be 0.08.

For CCGCCUAACACUGCCAAUGCCGGUCACAAGCCCGGUUAAAAGUGGAGGGGGCGG [A36U C26A], the self-cleavage was found to be 0.04.

Consider CCGCCUAACACUGCCAAUGCCGGUCCCAAGCCCGGUUAAAAGUGGCGGGGGCGG [A36U A46C], for which the self-cleavage turned out to be 0.08.

In the case of CCGCCUAACACUGCCAAUGCCGGUCCCAAGCCCGGUUAAAAGUGGGGGGGGCGG [A36U A46G], the self-cleavage worked out at 0.09.

In the case of CCGCCUAACACUGCCAAUGCCGGUCCCAAGCCCGGUUAAAAGUGGUGGGGGCGG [A36U A46U], the self-cleavage amounted to 0.08.

As to CCGCCUAACACUGCCAAUGCCGGUCCCAAGCACGGUUAAAAGUGGAGGGGGCGG [A36U C32A], the self-cleavage was 0.13.

In the case of CCGCCUAACACUGCCAAUGCCGGUCCCAAGCGCGGUUAAAAGUGGAGGGGGCGG [A36U C32G], the self-cleavage was 0.12.

With CCGCCUAACACUGCCAAUGCCGGUCCCAAGCUCGGUUAAAAGUGGAGGGGGCGG [A36U C32U], the self-cleavage stood at 0.15.

Consider CCGCCUAACACUGCCAAUGCCGGUCCCAAGCCCGGUUACAAGUGGAGGGGGCGG [A36U A39C], for which the self-cleavage is 0.99.

Consider CCGCCUAACACUGCCAAUGCCGGUCCCAAGCCCGGUUAUAAGUGGAGGGGGCGG [A36U A39U], for which the self-cleavage is 0.91.

On to CCGCCUAACACUGCCAAUGCCGGUCCCAAGCCCGGUUAGAAGUGGAGGGGGCGG [A36U A39G], for which the self-cleavage was 0.98.
